# Reference: ChEMBL document CHEMBL1153963, “Phenanthrene-based tylophorine-1 (PBT-1) inhibits lung cancer cell growth through the Akt and NF-kappaB pathways” (J Med Chem, 2009)
# The source made the active and inactive calls. The calls are words filed in the database; no cut-off is given here.
# Assays:
# [1] = Cell cycle arrest in human CL1-0 cells assessed as accumulation at G0/G1 phase after 16 hrs by flow cytometry; type: functional, cell-based
# Outline: (§1)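 CL1-0 cells seeded at 2×10^5 per 60 mm dish, incubated 24 h, then exposed to various drug concentrations for 2, 6, 12, 16 or 24 h. Harvested cells fixed in cold 70% ethanol at 4 °C for 16 h, treated with RNase A (20 µg/mL, 37 °C, 30 min), stained with propidium iodide (50 µg/mL, 4 °C, 30 min), analysed at once by flow cytometry for phase distribution.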
# A549 [2] = test: Decrease in […] binding affinity to NF-kappaB response element on COX2 promoter in human A549 cells at >0.25 ug/mL by chromatin immunoprecipitation assay; type: functional, cell-based
# Outline: (§2)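 A549 cells, untreated or treated with drug plus TNF-α for 4 h, cross-linked with 1% formaldehyde (quenched with 0.125 M glycine), lysed, sonicated 12 W for 45 s, immunoprecipitated overnight at 4 °C with anti-RelA, anti-p50 or anti-RelB, collected on protein A/G beads. Cross-links reversed at 65 °C overnight; COX-2 promoter (nt -359 to +106) PCR-amplified 35 cycles, 2% agarose gel, input chromatin as control.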
# CL1-0 [3] = test: Decrease in COX2 protein level in TNF-alpha-stimulated human CL1-0 cells by Western blot; type: functional, cell-based
# Outline: (§3)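 CL1-0 cells serum-starved overnight, pretreated with various drug concentrations, then stimulated with TNF-α for 4 h. Lysates (50 µg) resolved by 10% SDS-PAGE, blotted, probed with specific antibodies in TBS pH 7.5/0.05% Tween 20/5% milk, HRP secondaries, chemiluminescent film detection; a representative blot shown.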
# CL1-0 [4] = test: Cytotoxicity against human CL1-0 cells assessed as disruption of cell morphology after 48 hrs; type: functional, cell-based
# A549 [5] = test: Decrease in NF-kappaB1 binding affinity to NF-kappaB response element on COX2 promoter in human A549 cells by chromatin immunoprecipitation assay; type: functional, cell-based; outline: as §2
# A549 [6] = test: Decrease in RelA binding affinity to NF-kappaB response element on COX2 promoter in human A549 cells by chromatin immunoprecipitation assay; type: functional, cell-based; outline: as §2
# [7] = Cell cycle arrest in human CL1-0 cells assessed as accumulation at S phase after 12 hrs by flow cytometry; type: functional, cell-based; outline: as §1
# CL1-0 [8] = test: Induction of cyclin B1 protein accumulation in human CL1-0 cells at 0.5 ug/mL after 24 hrs by Western blot; type: functional, cell-based
# Outline: (§4)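 CL1-0 cells exposed to rising concentrations for 24 h, or to 0.5 µg/mL over a time course; 50 µg lysate resolved by 10% SDS-PAGE, blotted, probed with cyclin/CDK-inhibitor antibodies in TBS-Tween/5% milk, HRP secondary, chemiluminescent film detection.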
# [9] = Cell cycle arrest in human CL1-0 cells assessed as accumulation at S phase after 2 hrs by flow cytometry; type: functional, cell-based; outline: as §1
# [10] = Cell cycle arrest in human CL1-0 cells assessed as accumulation at G0/G1 phase after 2 hrs by flow cytometry; type: functional, cell-based; outline: as §1
# CL1-0 [11] = test: Effect on cyclin E protein expression in human CL1-0 cells at 0.5 ug/mL after 24 hrs by Western blot; type: functional, cell-based; outline: as §4
# [12] = Cell cycle arrest in human CL1-0 cells assessed as accumulation at G0/G1 phase after 6 hrs by flow cytometry; type: functional, cell-based; outline: as §1
# CL1-0 [13] = test: Effect on cyclin A protein expression in human CL1-0 cells at 0.5 ug/mL after 24 hrs by Western blot; type: functional, cell-based; outline: as §4
# CL1-0 [14] = test: Inhibition of TNF-alpha-induced NF-kappaB transcriptional in human CL1-0 cells by luciferase reporter gene assay; type: cell-based
# Outline: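 CL1-0 cells transiently co-transfected with pNF-κB-Luc (0.2 µg) and pSV-β-galactosidase (1 µg) via lipofectamine; after 20 h switched to serum-free medium, pretreated 1 h, then stimulated with TNF-α for 4 h; luciferase normalized to β-galactosidase; n=3 independent transfections, mean ± SD.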
# CL1-0 [15] = test: Effect on p21 protein expression in human CL1-0 cells at 0.5 ug/mL after 24 hrs by Western blot; type: functional, cell-based; outline: as §4
# CL1-0 [16] = test: Induction of apoptosis in human CL1-0 cells assessed as PARP1 cleavage by Western blot; type: functional, cell-based
# CL1-0 [17] = test: Decrease in RelA protein level in TNF-alpha-stimulated human CL1-0 cells by Western blot; type: functional, cell-based; outline: as §3
# [18] = Cell cycle arrest in human CL1-0 cells assessed as accumulation at G2/M phase after 2 hrs by flow cytometry; type: functional, cell-based; outline: as §1
# [19] = Cell cycle arrest in human CL1-0 cells assessed as increase in accumulation at G2/M phase by flow cytometry; type: functional, cell-based; conditions: TDE = time-dependent effect; outline: as §1
# [20] = Cell cycle arrest in human CL1-0 cells assessed as accumulation at G2/M phase after 6 hrs by flow cytometry; type: functional, cell-based; outline: as §1
# [21] = molecular target: RAC-alpha serine/threonine-protein kinase (Homo sapiens) (UniProt P31749); test: Inhibition of TNF-alpha-induced AKT activation in human CL1-0 cells by Western blot; type: cell-based
# RAC-alpha serine/threonine-protein kinase (Homo sapiens), sequence (P31749 whole entry): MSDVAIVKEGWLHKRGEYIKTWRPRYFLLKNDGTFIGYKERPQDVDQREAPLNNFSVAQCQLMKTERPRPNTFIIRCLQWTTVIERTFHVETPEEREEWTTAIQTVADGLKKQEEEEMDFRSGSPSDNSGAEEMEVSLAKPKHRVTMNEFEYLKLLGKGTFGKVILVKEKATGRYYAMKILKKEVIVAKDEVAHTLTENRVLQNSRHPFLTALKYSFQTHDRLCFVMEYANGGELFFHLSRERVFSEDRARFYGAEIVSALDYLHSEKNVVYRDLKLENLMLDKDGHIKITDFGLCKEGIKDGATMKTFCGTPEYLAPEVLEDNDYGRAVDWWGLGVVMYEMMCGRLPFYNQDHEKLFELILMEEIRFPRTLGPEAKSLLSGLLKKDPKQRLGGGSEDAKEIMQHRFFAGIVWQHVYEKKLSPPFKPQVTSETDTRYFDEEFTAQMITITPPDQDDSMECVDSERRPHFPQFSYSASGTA
# Outline: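 CL1-0 (and A549) cells serum-starved overnight, pretreated at various concentrations, then TNF-α stimulated for 4 h; extracts immunoblotted for p-Akt, Akt, IKKα, p-IKKα/β; representative blot shown.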
# CL1-0 [22] = test: Effect on p27 protein expression in human CL1-0 cells at 0.5 ug/mL after 24 hrs by Western blot; type: functional, cell-based; outline: as §4
# [23] = molecular target: RAC-alpha serine/threonine-protein kinase (Homo sapiens) (UniProt P31749); test: Inhibition of AKT phosphorylation in human CL1-0 cells by Western blot; type: cell-based
# Outline: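 Western blot of CL1-0 cells after 24 h at increasing concentrations; probed for p-Akt, Akt and IκB; 50 µg lysate on 10% SDS-PAGE, HRP secondary, chemiluminescence on film.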
# [24] = Cell cycle arrest in human CL1-0 cells assessed as accumulation at G0/G1 phase after 12 hrs by flow cytometry; type: functional, cell-based; outline: as §1
structure (smiles),measurement,setting,value
COc1ccc2c(CN3CCC(CO)CC3)cc3cc4c(cc3c2c1)OCO4,Activity,[1],20.4%
same,Activity,A549 [2],Active
same,Activity,CL1-0 [3],Active
same,Activity,CL1-0 [4],Active
same,Activity,A549 [5],Active
same,Activity,A549 [6],Active
same,Activity,[7],23.9%
same,Activity,CL1-0 [8],Active
same,Activity,[9],15.1%
same,Activity,[10],53.7%
same,Activity,CL1-0 [11],inactive
same,Activity,[12],52.5%
same,Activity,CL1-0 [13],inactive
same,Activity,CL1-0 [14],Dose-dependent effect
same,Activity,CL1-0 [15],inactive
same,Activity,CL1-0 [16],Active
same,Activity,CL1-0 [17],Active
same,Activity,[18],25.4%
same,Activity,[19],tde
same,Activity,[20],24.3%
same,Activity,[21],Active
same,Activity,CL1-0 [22],inactive
same,Activity,[23],Dose-dependent effect
same,Activity,[24],41.7%
